One experiment concerns Cell line. Briefly: Inhibition of proliferation in NCI panel of 60 human cell lines (Range is 20-80 uM). The format is functional.
The subject of a further experiment is MDA-MB-468. Nature of the experiment: Inhibition of MDA-468 human breast tumor cell proliferation. Type of experiment: functional, cell-based. The method in brief:
(§1)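 Seven-day MTT assay at 250-300 cells/well in RPMI 1640 with 10% FCS. After a 24-h drug-free attachment at 37 °C/5% CO₂, drug was added at 1 nM-100 µM (final DMSO <0.25%). MTT was added at a final 400 µg/mL for 4 h, formazan was dissolved in DMSO-glycine (4:1) and absorbance read at 550 nm. IC50 is the mean of at least three experiments.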

The subject of the next experiment is T47D. Nature of the experiment: Inhibition of T47D human breast tumor cell proliferation. The format is functional, cell-based. The procedure, abridged:
as §1

A further experiment relates to SK-BR-3. Nature of the experiment: Inhibition of SBBr3 human breast tumor cell proliferation. Type of experiment: functional, cell-based. The method in brief:
as §1

Experiment [1] concerns MCF7. Nature of the experiment: Inhibition of MCF-7/adr human breast tumor cell proliferation. The format is functional, cell-based. The method in brief: as §1
In experiment [2] the test system is MCF7. Nature of the experiment: (§2) Inhibition of MCF-7 human breast tumor cell proliferation. Type of experiment: functional, cell-based. The method in brief:
as §1

Another experiment deals with ZR-75-1. Nature of the experiment: Inhibition of ZR-75-1 human breast tumor cell proliferation. The format is functional, cell-based. The procedure, abridged:
as §1

Experiment [3] has as its system MCF7. Nature of the experiment: Inhibition of TGF-alpha stimulated MCF-7 human breast tumor cell proliferation. The format is functional, cell-based. The procedure, abridged: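 MCF-7 cells, 5 × 10³/well, were plated in phenol red-free RPMI 1640 with 5% charcoal-stripped FCS and allowed to attach overnight. Growth factor (IGF-I, IGF-II or TGF-α, as the line names) was then added together with drug. Cells grew a further 7 days, and viable cells were counted by MTT. IC50 is the mean of at least three experiments.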

Another experiment deals with MDA-MB-231. Briefly: Inhibition of MDA-231 human breast tumor cell proliferation. Type of experiment: functional, cell-based. The procedure, abridged:
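MTT assay, 7-day continuous drug exposure. Cells seeded at 250-300 cells/well in RPMI 1640 with 10% FCS and penicillin/streptomycin, attached over 24 h drug-free at 37 °C/5% CO2. Drug range 1 nM-100 µM from DMSO stocks, final DMSO <0.25%. MTT 400 µg/mL final for 4 h, formazan dissolved in DMSO-glycine, absorbance 550 nm. IC50 is the mean of at least three experiments.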

Experiment [4] relates to MCF7. Described as §2. Type of experiment: functional, cell-based. The procedure, abridged:
as §1
The source holds these as a separate data set.

In experiment [5] the target is Receptor tyrosine-protein kinase erbB-2. Nature of the experiment: Inhibition of c-erbB2 receptor.

Structures are written as SMILES.

Usually GI50 stands for the concentration at which growth is held to half of that of the control. Low readings indicate more potent growth inhibition, high ones less potent growth inhibition. The IC50 is the concentration that inhibits the measured activity by half.

Take `COc1cc(C(C)=O)cc(-c2cc(C(C)=O)cc(OC)c2O)c1O`: in the experiment with Cell line, growth was halved (GI50) at 80 µM.
On the same count and under the same terms, for `COc1cc(/C=C(\C#N)c2ccccn2)cc(-c2cc(/C=C(\C#N)c3ccccn3)cc(OC)c2O)c1O` the value was 80 µM.
Consider `COc1cc(/C=C(\C#N)c2ccccn2)ccc1O`, for which the IC50 with MDA-MB-468 came to 0.06 µM; in the experiment on T47D, 6 µM; with SK-BR-3, 0.5 µM; in the experiment on MCF7 [1], 52.8 µM; in the experiment with MCF7 [2] it was 2.7 µM; in the experiment on ZR-75-1, 2.6 µM. In addition, the IC50 stood at 2.3 µM in the experiment on MCF7 [3], 51 µM in the experiment with MDA-MB-231 and 0.7 µM in the experiment on MCF7 [4].
`COC1=C2C[C@@H](C)C[C@H](OC)[C@H](O)[C@@H](C)/C=C(\C)[C@H](OC(N)=O)[C@@H](OC)/C=C\C=C(/C)C(=O)NC(=CC1=O)C2=O` [GELDANAMYCIN]: the GI50 with Cell line stood at 0.327 µM.
The same measure, in the same setting: for `N#C/C(=C\c1ccc(Oc2ccccc2)c(I)c1)C(=O)NCCCc1ccccc1` the value was 80 µM.
As to `N#C/C(=C\c1ccc(Oc2ccccc2)c(I)c1)c1ccccn1`, the half-maximal inhibitory concentration (IC50) with MDA-MB-468 is 0.3 µM; with T47D it was 48.7 µM; in the experiment with SK-BR-3, 6.5 µM; in the experiment with MCF7 [1] it was 25.2 µM; in the experiment on MCF7 [2] it was 41.8 µM; with ZR-75-1 it was 24.7 µM. Also, the IC50 turned out to be 41 µM with MCF7 [3], 39.8 µM in the experiment with MDA-MB-231 and 20 µM in the experiment with MCF7 [4].
Regarding `N#C/C(=C\c1ccc(O)cc1)c1ccccn1`, the IC50 was 0.45 µM in the experiment with MDA-MB-468; 36.3 µM in the experiment on T47D; 7.8 µM with SK-BR-3; 51.2 µM in the experiment with MCF7 [1]; 73.8 µM in the experiment with MCF7 [2]; 48.5 µM with ZR-75-1. The values for the IC50 in the experiment on MCF7 [3], with MDA-MB-231 and in the experiment on MCF7 [4] were 67.7 µM, 40.3 µM and 15 µM, respectively.
As for `COc1cc(/C=C(\C#N)C(N)=O)cc(Sc2nc3ccccc3s2)c1O`, in experiment [5], the IC50 was 0.35 µM.
Turning to `COc1cc(/C=C(\C#N)C(N)=O)cc(-c2cc(/C=C(\C#N)C(N)=O)cc(OC)c2O)c1O`, the GI50 with Cell line stood at 80 µM.
The same measure, in the same setting: for `N#C/C(=C\c1ccc(Oc2ccccc2)c(I)c1)C(N)=O` the value was 80 µM.
On the same count and under the same terms, then `COC(=O)/C(C#N)=C/c1cc(OC)c(O)c(-c2cc(/C=C(\C#N)C(=O)OC)cc(OC)c2O)c1`, with 80 µM; and `COC(=O)c1cc(OC)c(O)c(-c2cc(C(=O)OC)cc(OC)c2O)c1`, with 80 µM.
Regarding `COc1cc(C=C(C#N)C#N)cc(-c2cc(C=C(C#N)C#N)cc(OC)c2O)c1O`, in the experiment with Cell line, it took 80 µM to inhibit growth by half (GI50).
In the case of `N#CC(C#N)=Cc1ccc(Oc2ccccc2)c(I)c1`, in the experiment on Cell line, the GI50 came to 80 µM.
Take `CCOc1cc(C=C(C#N)C#N)cc(-c2cc(C=C(C#N)C#N)cc(OCC)c2O)c1O`: the 50% growth inhibitory concentration (GI50) in the experiment on Cell line was determined as 80 µM.
In the experiment on Cell line, `COC(=O)/C(C#N)=C/c1ccc(Oc2ccccc2)c(I)c1` registered a GI50 of 80 µM.
For `COc1cc(C=O)cc(-c2cc(C=O)cc(OC)c2O)c1O`, in the experiment with Cell line, growth was halved (GI50) at 80 µM.

For the origin of these results see ChEMBL document CHEMBL1133720, “Structural studies on bioactive compounds. 32. Oxidation of tyrphostin protein tyrosine kinase inhibitors with hypervalent iodine reagents” (J Med Chem, 2000).
